Results reported in ChEMBL document CHEMBL4513216, “Probing the Open Global Health Chemical Diversity Library for Multistage-Active Starting Points for Next-Generation Antimalarials” (ACS Infect Dis, 2020).

Test: Toxicity liver stage against HepG2, at 10uM
Format: cell-based
Design: test concentration 10 uM, cell line HepG2-A16-CD81EGFP
Settings: human, HepG2-A16-CD81EGFP cells; read-out: INHIBITION
Method in brief: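 Uninfected HepG2-A16-CD81EGFP cells, 3 × 10^3 per well, 1536-well, plated on prespotted compound at 10 μM final, parasite-free screening media added to match infected plates; puromycin 10 μM positive, DMSO 0.5% negative; run in parallel with 48 h PbLuc assay at 37 °C, 5% CO2; viability by CellTiter-Glo luminescence, normalized to controls.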

SMILES	cytotoxicity at 10 µM [%]
COc1ccc(C(=O)Nc2cccc(SC)c2)c(OC)n1	13.2
COc1ccc2[nH]c3c(N(C)CC4OCCO4)ncnc3c2c1	36
O=C(NCC(=O)N1CCc2ccccc2C1)c1cnccn1	-4.81
O=C(NCCc1nccs1)c1n[nH]c2c1CCC2	3.89
CSc1ccccc1NC(=O)c1ccc(N2CCOCC2)nn1	0.951
O=C(NCCS(=O)(=O)N1CCN(c2ncccn2)CC1)c1ccccc1	-3.28
Cn1cccc1C(O)CNC(=O)c1ccc(C(F)(F)F)cc1 (centres undefined)	2.9
Cc1nocc1C(=O)N1CCCC2(CCN(c3ccsc3)C2=O)C1 (centres undefined)	-129
CC1CCc2nc(O)c(C(=O)NCc3ccccc3F)cc2C1 (centres undefined)	4.47
Cc1ccccc1-n1ccc2nc(N3CCCC3)ncc2c1=O	-5.1
CC(=O)N1CCCC1c1nccnc1Nc1ncccn1 (centres undefined)	-1.2
N#Cc1cnn(C(=O)CCCOc2ccccc2Cl)c1N	-1.34
COc1ccccc1OCC(=O)n1ncc(C#N)c1N	-20
O=C(c1cnc(-c2ccccc2)s1)N1CCOC2(CCCC2)C1	-1.52
CCn1cnnc1CNS(=O)(=O)N1CCCC1c1ccco1 (centres undefined)	-141
CCc1nnc(CN2CC(n3cccn3)C2)o1	-146
OCCN1CCN(Cc2coc(-c3ccccc3Cl)n2)CC1	-7.57
NC(=O)C(NC1CCN(CC2CCCCC2)CC1)c1ccccc1 (centres undefined)	-4.57
CS(=O)(=O)CCC(=O)Nc1ccsc1	-3.39
CN1CCN(C(=O)C2(NC(N)=O)CCCCC2)Cc2ccccc21	-6.32
COc1ccccc1-c1csc(-c2cccc(C(=O)O)c2)n1	12.3
COc1ccc(-c2csc(-c3cccc(C(=O)O)c3)n2)cc1OC	3.31
CC1(C)COCCN1C(=O)Cc1cc(Cl)c2c(c1)OCCO2	1.54

SMILES	cytotoxicity at 10 µM [%]
COC(=O)Cn1ccc(NS(=O)(=O)c2ccc3c(c2)CCC3)n1	10.6
O=C(Cc1csc(-c2ccoc2)n1)NCCC(=O)N1CCCCC1	9.13
N#Cc1csc(CNCCOc2ccccc2)c1	8.35
COc1ccc(OC)c(CN(C(=O)c2ccc(C)[nH]c2=O)C2CC2)c1	-1.59
O=C1CCN(C(=O)C2(c3ccc(F)cc3)CCOCC2)CCN1	-4.97
O=C(NCCc1ccsc1)c1ccoc1	-3.3
c1ncn(CCNC2CCCN(Cc3noc(C4CC4)n3)C2)n1 (centres undefined)	-2.77
OC(CN1CCN(CC(F)F)CC1)c1ccc(Br)cc1 (centres undefined)	-9.88
CC1CCCCN1Cc1nc(C2CC2)no1 (centres undefined)	4.48
CN(Cc1ccccc1OC(F)(F)F)C(=O)C1CCCN(C(N)=O)C1 (centres undefined)	7.59
COCCN(C)C(=O)Nc1ccc(C(=O)NCCC(=O)OC)cc1	7.2
Cc1cnc(CNC(=O)NCCOc2ncccc2Cl)s1	8.35
Cc1cnc(NC(=O)NCCOc2ncccc2Cl)s1	6.62
CCN(CC(F)(F)F)C(=O)C1CCCN(Cc2cscn2)C1 (centres undefined)	-8.64
Oc1ccc2oc3c(c2c1CN1CCOCC1)CCCC3	-0.499
CNC(=O)c1cccc(NC(=O)NCc2ccccc2)c1C	-1.67
O=C(NCC(O)COc1cccc(F)c1)C1(c2ccc(F)cc2)CC1 (centres undefined)	0.884
CCc1ccc(C2COCCN2C(=O)Nc2cc(C)on2)o1 (centres undefined)	-4.31
CCc1noc(CNc2c(F)cccc2-n2cccn2)n1	-5.14
CC(Cn1cccn1)NC(=O)Nc1ccc(N2CCCCC2)nc1 (centres undefined)	-4.39
CC(C)(O)CN1CCN(C(=O)c2ccn(-c3cccc(F)c3)n2)CC1	-3.53
CCC(O)CN1CCN(C(=O)c2ccn(-c3cccc(F)c3)n2)CC1 (centres undefined)	-1.65
CSC(C)(C)CNC(=O)Nc1cccc(-c2nccn2C)c1	-3.13

SMILES	cytotoxicity at 10 µM [%]
O=S1(=O)CCCN1Cc1coc(-c2ccc(C(F)(F)F)cc2)n1	-2.04
Cc1ccc(C(=O)Nc2ccc(N(C)C)nc2)n1C	-9.38
CN(CCn1nc2ccccn2c1=O)CC(=O)N(C)C1CCCCC1	-138
O=c1oc(-c2ccc(F)cc2)nn1CCS(=O)(=O)c1ccccc1	-0.924
CC(=O)Nc1nc(C(=O)NCCOc2ccccc2)cs1	6.11
Cc1oc(-c2ccccc2)nc1C(=O)NC1=NCCS1	1.85
CN1CCCN(CCCNC2CCc3cc4c(cc32)OCCO4)CC1 (centres undefined)	-3.68
CCOc1ccccc1OCC(=O)NCc1ncc(C)c(OC)c1C	1.09
COc1c(C)cnc(CNC(=O)CCOCc2ccccc2)c1C	-4.31
COc1ccc2c(OCC(=O)NCC(F)(F)F)ccnc2c1	-3.88
Cc1cc(N2CCCC(OC(=O)CCN3CCCC3=O)C2)nc(C)n1 (centres undefined)	2.58
Cc1noc(C)c1CCC(=O)N(C)C(C)c1cccs1 (centres undefined)	7.93
CCn1ccc2cc(NC(=O)CC3CCCO3)ccc21 (centres undefined)	2.5
CCOCCN1CCN(CC(O)c2cc(Cl)ccc2Cl)CC1 (centres undefined)	0.858
Cc1ccc(C(=O)N2CC(C(N)=O)O[C@H](C)C2)c(F)c1 (some centres undefined)	-5.43
COc1cc(Cl)c(NC(=O)NCCn2cccc2)cc1OC	-0.473
O=C(CO)N1CCN(S(=O)(=O)CCCF)CC1	-0.655
CNC(=O)c1ccc(N(C)C2CCC2)nn1	4.49
CC(C)n1cnnc1CN(C)Cc1ccoc1	3.15
NC(=O)CN1CCC(C(=O)NCc2ccc3nonc3c2)CC1	-0.969
CO[C@H]1CNC[C@@H]1NC(=O)c1cc(C)nc2ccc(C)cc12	1.25
COc1ncccc1C(=O)N1CCc2c(ncnc2N2CCOCC2)C1	-3.5
Cc1nc(C)n(CCCNC(=O)C(C)n2ccnc2C(C)C)n1 (centres undefined)	-4.97

SMILES	cytotoxicity at 10 µM [%]
CCc1ccc(CN2CCC(=O)N(CC3CC3)C(C(C)C)C2)nc1 (centres undefined)	2.08
O=C(Cn1ccc2ncccc2c1=O)N1CCCCC1	-7
CCOC(=O)N1CCN(C(=O)Cn2ccc3ncccc3c2=O)CC1	-4.99
CCc1nnc(N2C[C@@H](CN(C)CCO)[C@@H](CO)C2)s1	-5.61
O=C(CCc1nc(Cl)n[nH]1)N1CCC2(CCCNC2=O)C1 (centres undefined)	-6.37
COc1ccc(-n2ccnc2-c2cnc(C(C)C)nc2)cc1C(=O)O	-2.42
Cn1cnnc1CC1CCN(Cc2c(Cl)cncc2Cl)CC1	-9.42
CN(C)C(=O)N1CCCn2nc(CNC(=O)CCc3cccs3)cc2C1	-5.04
CC(C)c1cncnc1-c1cc(F)cc2c1OC(CN)C2 (centres undefined)	-4.02
CC(C)C1CN(Cc2cnc(N(C)C)nc2)CCCN1CC1CC1 (centres undefined)	-6
CN(C)c1ccc(-c2cccc(-c3ccn(CCCO)n3)c2)nn1	-3.06
CC(C)N1CCN(CCn2cnc3c(F)cccc3c2=O)CC1	1.64
COC[C@H](C)Nc1cc(C)c2ccc(SC)cc2n1	0.466
O=C(CCn1ccc2ncccc2c1=O)N1CCCC1	-1.93
CC(C)NS(=O)(=O)c1cc(C(=O)O)cc(-c2ccccc2F)c1	-7.56
Cc1ccc(C)c(S(=O)(=O)N2CCN(C)C3(CCC(=O)N(C)CC3)C2)c1 (centres undefined)	7.01
FC(F)C(F)(F)COCc1ncnn1-c1ccc2c(c1)OCO2	-2.82
Cn1cc(C(=O)N2CCCCC2CCc2ccc(O)cc2)cn1 (centres undefined)	-2.3
CC(C)c1noc(-c2ccc(NCC3CCCOC3)nc2)n1 (centres undefined)	-2.26
CCc1ncc(C(=O)N(C)C2Cc3ccccc3C2)cn1	-1.05
COc1cc(-c2nc3c([nH]2)CCCNC3=O)ccc1OC(C)C	13.3
COc1ccccc1Oc1ncccc1CNC(=O)[C@@H](N)[C@@H](C)O	-6.29
CCCc1cnc(C)nc1N1CCC2(CC1)CNC(=O)O2	44.6

SMILES	cytotoxicity at 10 µM [%]
COCCc1noc(-c2ccc(-c3ccc(N)nc3)nc2)n1	2.5
COc1ccccc1[C@@H]1CN(Cc2nccn2C)C[C@H]1C(=O)O	-4.83
CCC[C@@H]1CN(Cc2cnc3c(S(C)(=O)=O)cnn3c2)C[C@H]1N(C)C	-2.12
CCN1CCc2[nH]cnc2C12CCN(c1ccc(Cl)c(C(=O)O)n1)CC2	2.74
CC(C1CCN(Cc2cccc(OC(F)F)c2)CC1)N1CCOCC1 (centres undefined)	-9.2
COc1ccc(-c2nc3c([nH]2)CCCNC3=O)cc1OC	26.6
CN(Cc1ccco1)c1ccc(-c2nccn2C)nn1	-0.447
O=C(Cn1nc2ccccc2n1)N1CCCC(O)(CO)C1 (centres undefined)	-6.66
CN(CCN1CCCCC1)C(=O)c1cc(CN2CCOCC2)on1	-22.7
CC(C)NC(=O)N(C)C(c1cccc(F)c1)c1ccccn1 (centres undefined)	4.86
CNc1cc2c(nn1)CCN(C(=O)c1ccc3c(c1)OCO3)C2	6.85
CC(NC(=O)NCCS(C)(=O)=O)c1ccc2c(c1)CCC(=O)N2 (centres undefined)	1.39
Cc1oc(-c2ccco2)nc1CN1CCCC(Cn2cncn2)C1 (centres undefined)	-23.5
O=C(Nc1cccnc1)C1=NN(c2ccccc2)C(=O)CN1	-7.12
O=C(NCCc1ccccc1F)NCC(O)c1cccc(F)c1 (centres undefined)	-6.23
Cc1cc(N2CCC(C(=O)N(C)C)CC2)nc(-c2ccncc2)n1	-17.1
Cc1nc(CN2CCN(C(=O)c3sccc3C)CC2)cs1	0.96
O=C(NCC(c1ccccc1)N1CCOCC1)Nc1cn[nH]c1 (centres undefined)	-15.8
CC(C)OCc1nn(CC2CC2)c2c1CN(Cc1ccco1)CC2	-15.4
CNC(=O)CN1CC[C@H]2CN(C(=O)c3ccc(C)cc3)C[C@H]2C1	-4.06
CN(C)S(=O)(=O)N1C[C@H]2CCC[C@@]2(COCc2cccnc2)C1	9.19
COCCN1C(=O)[C@@H]2CC[C@H]1CN(C(=O)Cc1c(F)cccc1Cl)C2	-1.02
